Legend:
[1] = target: T1, Protein deacetylase HDAC6 (Homo sapiens, UniProt Q9UBN7); experiment: Inhibition of recombinant human full length N-terminal GST-tagged HDAC6 expressed in baculovirus infected Sf9 cells using Z-(Ac)Lys-AMC as substrate measured after 90 mins by fluorescence assay
T1 sequence (Q9UBN7 whole entry): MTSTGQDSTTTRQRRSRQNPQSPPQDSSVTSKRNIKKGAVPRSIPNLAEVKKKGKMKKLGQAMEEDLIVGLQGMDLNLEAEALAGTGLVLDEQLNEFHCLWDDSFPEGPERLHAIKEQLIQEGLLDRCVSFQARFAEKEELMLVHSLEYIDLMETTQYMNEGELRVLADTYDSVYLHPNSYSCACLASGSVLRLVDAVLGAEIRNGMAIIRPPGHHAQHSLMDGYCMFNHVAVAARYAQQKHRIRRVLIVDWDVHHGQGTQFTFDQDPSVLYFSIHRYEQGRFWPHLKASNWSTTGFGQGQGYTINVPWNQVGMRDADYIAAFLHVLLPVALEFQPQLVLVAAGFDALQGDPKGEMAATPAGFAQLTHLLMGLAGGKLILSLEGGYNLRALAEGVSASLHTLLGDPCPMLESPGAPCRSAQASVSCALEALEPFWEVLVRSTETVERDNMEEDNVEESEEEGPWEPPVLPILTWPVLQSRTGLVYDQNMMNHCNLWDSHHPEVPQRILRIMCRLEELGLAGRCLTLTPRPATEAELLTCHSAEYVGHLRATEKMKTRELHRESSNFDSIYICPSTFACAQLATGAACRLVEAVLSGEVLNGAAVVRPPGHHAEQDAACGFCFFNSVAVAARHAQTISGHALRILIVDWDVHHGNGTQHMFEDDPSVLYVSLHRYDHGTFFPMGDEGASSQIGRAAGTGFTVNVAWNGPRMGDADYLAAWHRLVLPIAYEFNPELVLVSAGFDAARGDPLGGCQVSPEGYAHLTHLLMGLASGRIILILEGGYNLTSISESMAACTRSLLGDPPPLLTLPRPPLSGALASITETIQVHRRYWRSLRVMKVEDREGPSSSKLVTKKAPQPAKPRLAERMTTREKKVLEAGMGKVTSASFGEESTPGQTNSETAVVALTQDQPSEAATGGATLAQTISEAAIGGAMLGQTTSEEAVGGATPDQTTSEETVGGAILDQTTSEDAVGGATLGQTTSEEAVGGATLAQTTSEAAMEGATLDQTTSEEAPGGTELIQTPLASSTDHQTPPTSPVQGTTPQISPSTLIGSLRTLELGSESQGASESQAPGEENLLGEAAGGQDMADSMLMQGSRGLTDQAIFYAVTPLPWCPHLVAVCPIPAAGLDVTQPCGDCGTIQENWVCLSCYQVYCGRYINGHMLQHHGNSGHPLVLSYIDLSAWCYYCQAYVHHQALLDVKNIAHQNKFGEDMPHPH

[2] = target: Histone deacetylase 1 (Homo sapiens, UniProt Q13547); experiment: Inhibition of recombinant human C-terminal FLAG/His-tagged HDAC1 (1 to 482 residues) expressed in Sf9 insect cells using Z-(Ac)Lys-AMC as substrate measured after 90 mins by fluorescence assay
Summary of the method: (§1)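 Incubated with inhibitor in DMSO and fluorogenic substrate Z-(Ac)Lys-AMC (126 µM, as added) for 90 min at 37 °C. Stopped with trichostatin A plus trypsin for 30 min at 37 °C; fluorescence read at ex 390/em 460 nm.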

[3] = target: T2, HDAC1 (histone deacetylase 1) (Homo sapiens, UniProt Q13547); experiment: Inhibition of recombinant human C-terminal FLAG/His-tagged HDAC1 (1 to 482 residues) expressed in Sf9 insect cells at 10 uM using Z-(Ac)Lys-AMC as substrate measured after 90 mins by fluorescence assay relative to control; conditions: probe Z-(Ac)Lys-AMC; summary of the method: as §1
[4] = target: T2, HDAC1 (histone deacetylase 1); experiment: Inhibition of recombinant human C-terminal FLAG/His-tagged HDAC1 (1 to 482 residues) expressed in Sf9 insect cells at 1 uM using Z-(Ac)Lys-AMC as substrate measured after 90 mins by fluorescence assay relative to control; conditions: probe Z-(Ac)Lys-AMC; summary of the method: as §1
[5] = target: T2, HDAC1 (histone deacetylase 1); experiment: Inhibition of recombinant human C-terminal FLAG/His-tagged HDAC1 (1 to 482 residues) expressed in Sf9 insect cells at 25 uM using Z-(Ac)Lys-AMC as substrate measured after 90 mins by fluorescence assay relative to control; conditions: probe Z-(Ac)Lys-AMC; summary of the method: as §1
[6] = target: T2, HDAC1 (histone deacetylase 1); experiment: Inhibition of recombinant human C-terminal FLAG/His-tagged HDAC1 (1 to 482 residues) expressed in Sf9 insect cells at 50 uM using Z-(Ac)Lys-AMC as substrate measured after 90 mins by fluorescence assay relative to control; conditions: probe Z-(Ac)Lys-AMC; summary of the method: as §1

T2 sequence (Q13547 whole entry, the tested form may be a part): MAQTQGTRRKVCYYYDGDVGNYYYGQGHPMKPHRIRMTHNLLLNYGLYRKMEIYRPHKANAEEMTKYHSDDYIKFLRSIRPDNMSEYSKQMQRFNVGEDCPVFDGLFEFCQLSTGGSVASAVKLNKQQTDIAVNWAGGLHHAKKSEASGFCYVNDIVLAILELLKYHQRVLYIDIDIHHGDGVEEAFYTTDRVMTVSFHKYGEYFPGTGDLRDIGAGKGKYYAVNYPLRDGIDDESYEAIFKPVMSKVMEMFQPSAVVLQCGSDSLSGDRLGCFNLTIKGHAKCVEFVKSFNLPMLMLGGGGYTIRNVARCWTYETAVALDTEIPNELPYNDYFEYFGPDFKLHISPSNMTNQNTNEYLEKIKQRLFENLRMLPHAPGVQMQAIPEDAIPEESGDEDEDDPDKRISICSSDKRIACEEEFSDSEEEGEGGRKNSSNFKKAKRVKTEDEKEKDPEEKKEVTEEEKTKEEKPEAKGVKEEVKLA
Chain of Histone deacetylase 1 (Q13547 whole entry, the tested form may be a part): as above

| Structure (SMILES) | IC50 [1] | IC50 [2] | inhibition at 1.5 h, 10 µM [3] | inhibition at 1.5 h, 1 µM [4] | inhibition at 1.5 h, 25 µM [5] | inhibition at 1.5 h, 50 µM [6] |
| --- | --- | --- | --- | --- | --- | --- |
| O=C(NO)c1ccc(COc2c(-c3cccnc3)c3ccccc3n(Cc3ccncc3)c2=O)cc1 | 45.3 nM | 1700 nM |  |  |  |  |
| O=C(NO)c1ccc(COc2c(-c3ccccc3)c3ccccc3n(Cc3ccccc3)c2=O)cc1 | 176 nM |  | 76% | 17% | 93% | 97% |
| O=C(NO)c1ccc(COc2c(-c3ccccc3)c3ccccc3n(C3CCN(Cc4ccccc4)CC3)c2=O)cc1 | 870 nM |  | 46% | < 10% | 67% | 79% |

— ChEMBL document CHEMBL4732101, “Novel quinolone-based potent and selective HDAC6 inhibitors: Synthesis, molecular modeling studies and biological investigation” (Eur J Med Chem, 2021)
